Source: the EternaBench riboswitch data

System: MS2 coat protein
Test: apparent Kd, MS2 coat protein; higher = weaker binding; RNA-MaP array; theophylline 2 mM where present
Summary of the method: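 Stalled E. coli RNA polymerase produced the designs on Illumina sequencing-chip clusters. SNAP-549-labelled MS2 coat protein was added from 0.7 or 1.5 nM, doubling to 3 µM, without and then with constant ligand, in 100 mM Tris-HCl pH 7.5, 80 mM KCl, 4 mM MgCl2, BSA, DTT, yeast tRNA and Tween-20. The apparent Kd is the median of filtered per-cluster fits of green signal normalised to red-channel RNA signal and control-cluster median Fmax.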

[1] = designed as: ON switch for theophylline, no ligand
[2] = ligand present: theophylline, designed as: ON switch for theophylline
[3] = designed as: OFF switch for theophylline, no ligand
[4] = ligand present: theophylline, designed as: OFF switch for theophylline

Row | Sequence | apparent Kd [1] [nM] | apparent Kd [2] [nM] | apparent Kd [3] [nM] | apparent Kd [4] [nM]
1 | CCUAUGACAUGAGGAUCACCCAUGUUGGAUACCAGCGCAUGAGGACGCCCUUGGCAGCCAAUGAACAUGAGGAUACAUGAGGAUC | 44.5 | 185 | – | –
2 | AGUACUCGAACGGAUACCAGCCGGACAUGAGGAUCACCCAUGUCCUACCUAUGUUCGGUUGGCCCUUGGCAGCCGUUCGUGUACA | 215 | 51 | – | –
3 | CGGUUUGUGAUGGAUACCAGCAGAGUGAAUGUUUAUCCUGACAUGAGGAUCACCCAUGUGUGCCCUUGGCAGCUGUUGUGGGCUG | – | – | 63.5 | 89.4
4 | AGUCUAUGGAGAGAUACCAGUGAGAGCCAUAGACAUGAGGAUCACCCAUGUGACAUGGAUCACCCUUGGCAGCUCAACGAGCUCU | 126 | 20.2 | – | –
5 | GAACAUGAGGAUCACCCAUGUAAAACAGAUACCAGUGAUAUAAUACACCCUUGGCAGCUGAAGCUGAAUAAUAAUUCCCUCAAGC | 14.8 | 16.4 | – | –
6 | UAUAUAAUAACAGAUACCAGCGUGUUAUAAAACAUGAGGAUCACCCAUGUAGUGAUCAAGCGCCCUUGGCAGCUGGUAUUAUAUA | 72.2 | 146 | – | –
7 | UGGGCAUACAUGAGGAUCACCCAUGUAGAUACCAGCACUAGCCUGUGCCCUUGGCAGCUAACCGGGUCGAGAACUUAGUGCUCCU | – | – | 11.8 | 52.7
8 | ACAUGAGGAUCACCCAUGUGCCGAGUUGAUACCAGACCCGCACUAGUCCCUUGGCAGCAACUACGUGUGGGACACCCAUGUUAAG | – | – | 54.4 | 71.3
9 | GGUGGCGGGACUGAUACCAGCCACCACCGAUAGACCACAUGAGGAUCACCCAUGUUGGGUGGCCCUUGGCAGCAGUCUUGCUGCU | 542 | 630 | – | –
10 | AUCUGUAUGUUUUCGUGUUUUAUUACAGAUACCAGACUAUACGUUGUCCCUUGGCAGCUGGAUGACAUGAGGAUCACCCAUGUUG | – | – | 33.5 | 36.6
11 | CUGCCAUGCAGAGAUACCAGUGAGCUCAAAACAUGAGGAUCACCCAUGUAAAUUGCCGAUCACCCUUGGCAGCUCUGCAUGGCAG | 9.78 | 7.84 | – | –
12 | UAUAAAAUAACAGAUACCAGCGUGUUAUAAAACAUGAGGAUCACCCAUGUAGUGAUCAAGCGCCCUUGGCAGCUGGUAUUUUAUA | 101 | 126 | – | –
13 | UUACAUGAGGAUCACCCAUGUCAUAAUGAUACCAGAUAGUUGAUGAUCCCUUGGCAGCAUAGUACCUAGACAUGUGAGUCAUAGG | 113 | 132 | – | –
14 | AAAACACAUGAGGAUCACCCAUGUCGUGAUACCAGUCAACAUGAGGACCCUUGGCAGCAUAAAAUGGGUAACAUGAGGAUAACCC | – | – | 89.6 | 146
15 | AUUCCAUUGGUGCAGUUGUUAAAUGGCGAUACCAGCGUGGAAACACGCCCUUGGCAGCGCCAAAACAUGAGGAUCACCCAUGUUA | – | – | 61 | 120
16 | AAACAUGAGGAUCACCCAUGUUCAAUAGAUACCAGUGAUACGGUGCACCCUUGGCAGCUGUUGCUGAGUGAUGGUUCCCUCGGUA | 29 | 37.3 | – | –
17 | AGUGUUGUAACUGAUACCAGACCUUUGCUUAUACAUGAGGAUCACCCAUGUAAAAUGGCGGUCCCUUGGCAGCAGAGAAGACGCA | 40.1 | 12.2 | – | –
18 | AGCGACAUGCGUGAUACCAGCUACAUGAGGAUCACCCAUGUAAGUAGGAAACUACUGUGUAGCCCUUGGCAGCACAGUGCAUGUC | – | – | 9.48 | 26.6
19 | CUAGGAAACUAGUAAGGGUGGUAUAGAGAUACCAGUACAGAAAUGUACCCUUGGCAGCUCACUGCAACAUGAGGAUCACCCAUGU | – | – | 32.3 | 102
20 | UUUUAAGGGAUCGGUGCUGGUAGCAGAGAUACCAGAGUAAUGAUACUCCCUUGGCAGCUCAGUACAUGAGGAUCACCCAUGUUUU | – | – | 17.4 | 25.9
21 | ACGACGCAUAGUGAUACCAGCACAACAUGAGGAUCACCCAUGUCACUUAUGUAGUAAUAAUGCCCUUGGCAGCACUAUGCGUCAG | 55.2 | 65.6 | – | –
22 | AUGUCGUUGAAUAUAGCGGCUUGGAGUGAUACCAGUAUGAUCCAAUACCCUUGGCAGCAUAACAUGAGGAUCACCCAUGUUCCAG | 21.3 | 31.6 | – | –
23 | UGCAUCAUAAUCAUGUUGGUGCUAGGUGAUACCAGCAUCGAAAGAUGCCCUUGGCAGCACCAACAUGAGGAUCACCCAUGUAAUA | 114 | 337 | – | –
24 | UGUUUUGUGAUGGAUACCAGCAGAGAAAACGUUUAUCCUAACAUGAGGAUCACCCAUGUAUGCCCUUGGCAGCUGUUGUGGGAUA | – | – | 29.7 | 34.1
25 | ACGCUGAUUGAUUACAAUCAGCGAAAAGAUACCAGUGGGUAAUCCCACCCUUGGCAGCUUAAACAUGAGGAUCACCCAUGUGGUA | 74.5 | 123 | – | –
26 | UCUUUCUAUGUAGAUACCAGCAUGUUAUAUUUCUAAUGACAUGAGGAUCACCCAUGUAAAUGCCCUUGGCAGCUGCGUUUUCUUU | 16.9 | 13.2 | – | –
